Results from paper PMC6906348 (Therapeutic Advances in Medical Oncology, 2019).

System: patients with MET-dysregulated advanced hepatocellular carcinoma (HCC)
Test: Antitumor activity per RECIST 1.1
Format: in vivo, human
Details: for Best overall response: Unknown: RECIST 1.1 data do not qualify for PD, PR, or SD
How it was run: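 Asia-Pacific patients with advanced HCC received oral test compound twice daily in continuous 21-day cycles: 300 mg capsules (dose-determining), or 600 mg capsules or 400 mg tablets (expansion), until progression or toxicity. Investigator read response per RECIST 1.1 on CT, or contrast MRI if CT was contraindicated. MET-high meant IHC 3+ in ⩾50% tumor cells, or 2+ in ⩾50% plus FISH GCN ⩾5.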

[1] = Dose-determining n = 8 (300 mg BID capsules)
[2] = Dose-expansion, All patients n = 30
[3] = Dose-expansion, MET-high n = 10
[4] = MET-high expansion group (n = 10)
[5] = MET-high expansion group, 1 patient

SMILES: CNC(=O)c1ccc(-c2cnc3ncc(Cc4ccc5ncccc5c4)n3n2)cc1F [capmatinib]
- Best overall response: Complete response (CR) [1]: 0 n (%)
- Best overall response: Partial response (PR) [1]: 0 n (%)
- Best overall response: Progressive disease [1]: 3 (38) n (%)
- Best overall response: Unconfirmed CR [1]: 0 n (%)
- Best overall response: Unconfirmed PR [1]: 0 n (%)
- Disease control rate (CR + PR + SD) (95% CI) [1]: 2 (25) (3.2−65.1) n (%)
- Overall response rate (CI 95%) [1]: 0 (0−36.9) n (%)
- Best overall response: Unknown [1]: 3 (38) n (%)
- Best overall response: Complete response (CR) [2]: 1 (3) n (%)
- Best overall response: Partial response (PR) [2]: 2 (7) n (%)
- Best overall response: Progressive disease [2]: 16 (53) n (%)
- Best overall response: Unconfirmed CR [2]: 0 n (%)
- Best overall response: Unconfirmed PR [2]: 1 (3) n (%)
- Disease control rate (CR + PR + SD) (95% CI) [2]: 10 (33) (17.3−52.8) n (%)
- Overall response rate (CI 95%) [2]: 3 (10) (2.1−26.5) n (%)
- Best overall response: Unknown [2]: 4 (13) n (%)
- Best overall response: Complete response (CR) [3]: 1 (10) n (%)
- Best overall response: Partial response (PR) [3]: 2 (20) n (%)
- Best overall response: Progressive disease [3]: 4 (40) n (%)
- Best overall response: Unconfirmed CR [3]: 0 n (%)
- Best overall response: Unconfirmed PR [3]: 1 (10) n (%)
- Disease control rate (CR + PR + SD) (95% CI) [3]: 5 (50) (18.7−81.3) n (%)
- Overall response rate (CI 95%) [3]: 3 (30) (6.7−65.2) n (%)
- Best overall response: Unknown [3]: 1 (10) n (%)
- Best overall response: Complete response (CR) (Dose-expansion, MET-low n = 20): 0 n (%)
- Best overall response: Partial response (PR) (Dose-expansion, MET-low n = 20): 0 n (%)
- Best overall response: Progressive disease (Dose-expansion, MET-low n = 20): 12 (60) n (%)
- Best overall response: Unconfirmed CR (Dose-expansion, MET-low n = 20): 0 n (%)
- Best overall response: Unconfirmed PR (Dose-expansion, MET-low n = 20): 0 n (%)
- Disease control rate (CR + PR + SD) (95% CI) (Dose-expansion, MET-low n = 20): 5 (25) (8.7−49.1) n (%)
- Overall response rate (CI 95%) (Dose-expansion, MET-low n = 20): 0 (0−16.8) n (%)
- Best overall response: Unknown (Dose-expansion, MET-low n = 20): 3 (15) n (%)
- number of complete responses [4]: 1
- number of partial responses [4]: 2
- duration of durable complete response [5]: > 600 days
- duration of durable partial response [5]: > 600 days
- overall response rate (all expansion patients (n = 30), regardless of MET status): 10%
- time on treatment of two responding patients (at data cut-off, still on treatment): over 600 days
- patients with MET-high status achieving tumor shrinkage (expansion stage): 6/10
- overall response rate (expansion stage, MET-high (n = 10)): 30%
